Experimental data taken from ChEMBL document CHEMBL1140356, “Developing microcolin A analogs as biological probes” (Bioorg Med Chem Lett, 2005).

Legend:
[1] = test system: EL4; experiment: Cytotoxicity against EL-4 cell line (mouse thymoma); format: functional, cell-based
Outline: (§1)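 Cell proliferation inhibition measured in cultured cells; value reported as IC50.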

[2] = test system: P388; experiment: Cytotoxicity against P-388 cell line (mouse T-cell leukemia); format: functional, cell-based; outline: as §1
[3] = test system: P388; experiment: Cytotoxicity against P-388 cell line (mouse T-cell leukemia cells); format: functional, cell-based
Outline: (§2)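 Growth-inhibition assay on cultured cells, reported as IC50. […] used primary mouse lymphocytes, either PMA/ionomycin-stimulated or in a mixed lymphocyte reaction. C2C12 are nontransformed mouse myoblasts. BAE are primary bovine aortic endothelial cells.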

[4] = test system: EL4; experiment: Cytotoxicity against EL-4 cell line (mouse thymoma cells); format: functional, cell-based; outline: as §2
[5] = Cytotoxicity against C2C12 cell line (mouse myoblast cells); format: functional, cell-based; outline: as §2
[6] = test system: EL4; experiment: Cytotoxicity against mouse thymoma cells (EL-4 cell lines); format: functional, cell-based; outline: as §2
[7] = Cytotoxicity against BAE cell line (bovine aortic endothelial cells); format: functional, cell-based; conditions: Bos taurus; outline: as §2
[8] = species: Mus musculus; experiment: Cytotoxicity against mouse mixed lymphocyte reaction; format: functional; outline: as §2
[9] = Cytotoxicity against mouse PMA ionomycin-stimulated lymphocytes; format: functional; outline: as §2
[10] = test system: Jurkat; experiment: Cytotoxicity against Jurkat cell line (human T-cell leukemia cells); format: functional, cell-based; outline: as §2
[11] = test system: N1E-115; experiment: Cytotoxicity against N1E-115 cell line (mouse neuroblastoma cells); format: functional, cell-based; outline: as §2

CC(=O)OC(C)[C@H](NC(=O)[C@H](CC(C)C)N(C)C(=O)CCOCCOCCOCCOCCNC(=O)CCCC[C@@H]1SC[C@@H]2NC(=O)N[C@@H]21)C(=O)N(C)[C@H](C(=O)N1C[C@@H](O)C[C@H]1C(=O)N1C(=O)C=C[C@@H]1C)C(C)C (some centres undefined)
IC50 [1]: 10000 nM
IC50 [2]: 10000 nM

CCCCCCCC(=O)N(C)[C@@H](CC(C)C)C(=O)N[C@H](C(=O)N(C)[C@H](C(=O)N1C[C@@H](O)C[C@H]1C(=O)N1C(=O)C=C[C@H]1C)C(C)C)C(C)OC(C)=O (some centres undefined)
IC50 [3]: 7000 nM
IC50 [4]: 6000 nM

CCCCCCCC(=O)N(C)[C@@H](CC(C)C)C(=O)N[C@H](C(=O)N(C)[C@H](C(=O)N1C[C@@H](O)C[C@H]1C(=O)N1C(=O)C=C[C@@H]1C)C(C)C)C(C)OC(C)=O (some centres undefined)
IC50 [3]: 66.7 nM
IC50 [5]: 43.4 nM
IC50 [6]: 45.6 nM
IC50 [7]: 36.7 nM
IC50 [8]: 32.8 nM
IC50 [9]: 30.3 nM
IC50 [10]: 39.4 nM
IC50 [11]: 35.9 nM

CCCCCCCC(=O)N(C)[C@@H](CC(C)C)C(=O)N[C@H](C(=O)N(C)[C@H](C(=O)N1CCC[C@H]1C(=O)N1C(=O)C=C[C@@H]1C)C(C)C)C(C)OC(C)=O (some centres undefined)
IC50 [3]: 5000 nM
IC50 [4]: 6000 nM
